Rtt109 Vps75: inhibitors of C. albicans Rtt109/Vps75 HAT, primary screen, biochemical, ThioGlo CoA-SH fluorescence, plate reader. Histone acetyltransferase RTT109 (Candida albicans (strain SC5314 / ATCC MYA-2876)), …. purified Rtt109/Vps75, 4 h. inhibition, % at 34.9 µM. 0.16% of 330,000 active;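 active means inhibition of at least 50% in every replicate; inconclusive means best replicate reaches 50% inhibition but some replicates fall short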
GSIS activator: GLuc luminescence reporter in INS-1E cells, primary screen for activators of glucose-dependent secretion of insulin; INS-1E GLuc reporter insulin secretion, 2-3 h; activation, % at 16.6 µM; 0.61% of 370,000 active; AID 743287, 2014;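 active means lowest replicate activation of at least 40%, so every replicate reaches that level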;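 further: 0% = median of neutral control wells and 100% = median of IBMX positive control wells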
miR122 inh: miR-122 Renilla sensor signal increase in Huh7, primary screen, miR-122 inhibitor project, cell-based, single point, plate reader. 0.3% of 340,000 active. Huh7 miR-122 Renilla luciferase sensor, 48 h; neutral wells = 0, positive control = 100. activation (reporter increase), % at 12.5 µM;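 active means mean replicate activation score at least 90 and every replicate individually at or above 90; inconclusive means only one of the two criteria met; inactive means neither criterion met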;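 further: higher luciferase means less miR-122 activity so hits act as miR-122 inhibitors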
dFosB act-1: activators of delta FosB homodimer, primary screen, biochemical, fluorescence polarization, TAMRA-CDK5 oligo, single point; Protein FosB (Mus musculus), P13346; purified delta FosB; percent of positive-control signal above neutral wells; activation, % at 25 µM; 0.99% of 340,000 active; AID 493131, 2011;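 active means mean activation above about 17%, with every replicate also reaching it, limit read from the data, passing the limit was not always enough; inconclusive means only one of the two conditions met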
Target sequence (P13346 whole entry, looked up): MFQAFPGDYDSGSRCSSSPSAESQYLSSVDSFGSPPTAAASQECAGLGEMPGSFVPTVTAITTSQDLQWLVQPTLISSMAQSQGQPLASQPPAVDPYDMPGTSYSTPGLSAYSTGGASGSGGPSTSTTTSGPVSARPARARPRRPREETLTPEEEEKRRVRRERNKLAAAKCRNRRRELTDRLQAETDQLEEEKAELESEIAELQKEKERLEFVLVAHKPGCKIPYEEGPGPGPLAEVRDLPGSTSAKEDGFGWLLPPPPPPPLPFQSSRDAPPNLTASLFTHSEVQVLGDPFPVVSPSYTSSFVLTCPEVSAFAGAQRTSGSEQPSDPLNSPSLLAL
Cneo AK release: Cryptococcus neoformans cell lysis inducers, primary screen, AK release luminescence, single concentration. C. neoformans lysis, adenylate kinase release luminescence, 4 h; normalised: neutral wells 0, clomiphene wells 100. lysis activity, % at 15 µM. 0.2% of 360,000 active. AID 651654, 2012;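 active means mean lysis activity across replicates of at least 80%, whatever share of replicates individually reach that level; inactive means mean lysis activity below 80%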
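Schedule: static 4 h at 37 °C with compound, 1 h detection; system: C. neoformans cells; benchmarks: Clomiphene as positive control; buffer or medium: fresh YPD medium; measure: luminescence rise reflecting yeast cell lysis; measured by: luminescent adenylate kinase detection reagent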
HIV Env fusion: inhibitors of HIV-1 Env-driven cell-cell fusion, primary screen, HeLa-JRFL effector, CEM21 target cells, luciferase. inhibition, % at 12.3 µM. AID 651610, 2012. 1.1% of 360,000 active;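 active means mean replicate inhibition score of at least 50 and every replicate individually at or above 50; inconclusive means only one of the two criteria met; inactive means mean below 50 and not all replicates reaching 50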;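 further: 0% = plate neutral controls and 100% = maraviroc near 300 nM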
dFosB act-2: activators of mouse delta FosB DNA binding, confirmation, biochemical, fluorescence polarization, TAMRA-CDK5 oligo, cherry-picked samples; activation, % at 24.9 µM; AID 588690, 2011; 2,400 tested, under 10 active; shares compounds with dFosB act-1; purified delta FosB; normalised: neutral wells 0, positive control 100;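 active means highest replicate activation at or above 34% and every replicate reaching that threshold; inconclusive means meets only one of the two criteria; inactive means meets neither criterion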;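 further: higher polarization means more probe DNA bound by delta FosB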
Numbers without * were called inactive; ? = inconclusive; · = no result shown; [ ] = another dose, or the depositor's remark. Hits are enriched below; roughly 2.4% of the tested compounds scored in any of these assays.

SMILES | Rtt109 Vps75 | GSIS activator | miR122 inh | dFosB act-1 | Cneo AK release | HIV Env fusion | dFosB act-2
Cc1noc(C)c1S(=O)(=O)N(C)C[C@H]1Oc2ccc(NC(=O)CCN3CCOCC3)cc2CC(=O)N([C@H](C)CO)C[C@@H]1C | · | 1 | · | · | · | · | ·
Cc1ccc(Cl)cc1NC(=O)C(=O)N/N=C/c1ccc2c(c1)OCO2 | -2 | 6 | 1 | 40* | -1 | -27 | -1
CCCC#Cc1ccc2c(c1)O[C@@H](CN(C)C(=O)C1CCCCC1)[C@@H](C)CN([C@H](C)CO)S2(=O)=O | · | -18 | -2[16.7 µM] | · | · | 22[16.7 µM] | ·
CC(=O)Nc1ccc(S(=O)(=O)N2CCC(C(=O)NCc3ccco3)CC2)cc1 | 11 | 33 | · | -2 | · | -25 | ·
COc1ccc(C(=O)Cn2cnc3ccc(Cl)cc3c2=O)cc1F | 1 | 13 | · | 26* | 2 | 0 | 0
CN(CC(=O)Nc1ccccc1Cl)C(=O)COC(=O)c1ccc(-c2ccc(O)cc2)cc1 | -18 | 3 | 6 | 45* | -1 | 1 | 0
C[C@@H]1CN([C@@H](C)CO)C(=O)c2cc(-c3cccnc3)cnc2O[C@@H]1CN(C)C(=O)c1ccccc1F | · | 1 | -2[16.7 µM] | · | -4 | -11[16.7 µM] | ·
O=C(Nc1ccc(NC(=O)c2ccc3c(c2)OCCO3)cc1)c1ccccc1 | -5 | -8 | · | 35* | -5 | 11 | 1
C[C@H](CO)N1C[C@H](C)[C@@H](CN(C)Cc2ccc(C(F)(F)F)cc2)Oc2c(NC(=O)Nc3ccc(F)cc3)cccc2C1=O | · | -25 | 85[16.7 µM] | · | -2 | · | ·
COCC#Cc1ccc2c(c1)O[C@H](CN(C)S(C)(=O)=O)[C@@H](C)CN([C@@H](C)CO)S2(=O)=O | · | 16 | -3[16.7 µM] | · | 39 | -43[16.7 µM] | ·
Cc1cc(=O)oc2cc(NC(=O)CCOc3ccccc3)ccc12 | -10 | 3 | · | 21* | -1 | 5 | 2
CCc1ccc(CNC(=O)C2CCCN(c3nnc(C)c4c(C)n(-c5ccccc5)nc34)C2)cc1 (configuration not stated) | 13 | -24 | -1 | 31* | -1 | 37 | ?
Cc1ccccc1N(C(=O)c1snc(C(N)=O)c1N)C(C(=O)NCc1ccccc1)c1ccc(O)cc1 (configuration not stated) | -5 | -28 | · | 41* | 0 | 13 | 5
CCCNC(=O)N(C)C[C@@H]1Oc2ncc(-c3ccc(OC)cc3)cc2C(=O)N([C@H](C)CO)C[C@@H]1C | · | 7 | 3[16.7 µM] | · | -1 | -1[16.7 µM] | ·
Cc1cc(C)cc(NC(=O)c2ccc(CN3CCc4ccccc4C3)cc2)c1 | 2 | -16 | · | -25 | -1 | 10 | ·
COc1cccc(C#Cc2ccc([C@H]3[C@H]4CN(S(=O)(=O)c5ccccc5C)CC(=O)N4[C@H]3CO)cc2)c1 | · | 5 | · | · | · | · | ·
N#CCC(=O)N/N=C/c1cn(Cc2ccc(Cl)c(Cl)c2)c2ccccc12 | -7 | · | -5 | 51* | 4 | 12 | -1
COCC(=O)Nc1ccc2c(c1)OC[C@H](C)N(CCc1ccccc1)C[C@H](C)[C@@H](OC)CN(C)C2=O | · | -4 | · | · | · | · | ·
C/C(=N\N)c1c(-c2ccccc2)c2cc(C)ccc2[nH]c1=O | -10 | · | 5 | 1 | -2 | 5 | ·
COc1ccc(C(=O)Nc2ccc(NC(=O)c3ccco3)cc2)cc1 | 2 | 17 | -4 | 51* | · | -2 | 1
CC1(C)CC(N=c2cc(-c3ccccc3)oc3ccc(Cl)cc23)CC(C)(C)N1 | 39 | -17 | · | 40* | · | -46 | -3
OC(CN1CCCCC1)Cn1c2ccccc2c2cc(Br)ccc21 (configuration not stated) | -7 | -28 | 7 | 40* | 0 | 7 | 2
N#Cc1cccc(CN2C=NS(=O)(=O)c3ccccc32)c1 | 0 | -3 | 1 | 0 | 2 | 13 | ·
